Sampled rows, rich in hits. Any-hit rate of the full collection: about 3.5%.
MrgX1 antagonist: blocks BAM8-22 activation of human MrgX1 receptor; AID 588676; MRGX1-HEK293 calcium flux, Fluo-4, BAM8-22 antagonism; active compounds read low; Q96LB2; B-score at 10 µM; hit rate 1.3% among 310,000;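 active = calcium-response B-score plate-corrected more than 3 library SD below zero, starting fluorescence within 5 deviations, no agonist response on first addition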;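 note: peak minus trough fluorescence over baseline after final BAM8-22 challenge near maximal dose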
Target sequence (Q96LB2 whole entry, looked up): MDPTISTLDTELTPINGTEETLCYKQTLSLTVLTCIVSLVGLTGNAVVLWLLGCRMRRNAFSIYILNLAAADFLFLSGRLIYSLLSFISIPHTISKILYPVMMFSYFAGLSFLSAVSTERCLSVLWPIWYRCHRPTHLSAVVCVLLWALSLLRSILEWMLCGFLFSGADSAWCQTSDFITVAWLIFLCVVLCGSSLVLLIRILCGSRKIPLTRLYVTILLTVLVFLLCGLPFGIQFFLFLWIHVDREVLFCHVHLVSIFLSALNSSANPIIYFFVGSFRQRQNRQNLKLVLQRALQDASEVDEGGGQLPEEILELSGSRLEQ
RGS4 inh: inhibitors of human RGS4. P49798. hit rate 0.45% among 310,000. HEK293 M3R/RGS4 inducible, Fluo-4 calcium flux; active compounds read high; triggered by carbachol at its EC20. B-score at 10 µM;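 active = B-score, a plate-corrected calcium signal, over three deviations above library mean, with baseline fluorescence within five deviations of library mean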;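 note: RGS4 expression induced by doxycycline in cells with stable M3 receptor; B-score is computed from the integrated fluorescence ratio over baseline after carbachol; higher B-score means a larger calcium signal and so more RGS4 inhibition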
Target sequence (P49798 whole entry, looked up): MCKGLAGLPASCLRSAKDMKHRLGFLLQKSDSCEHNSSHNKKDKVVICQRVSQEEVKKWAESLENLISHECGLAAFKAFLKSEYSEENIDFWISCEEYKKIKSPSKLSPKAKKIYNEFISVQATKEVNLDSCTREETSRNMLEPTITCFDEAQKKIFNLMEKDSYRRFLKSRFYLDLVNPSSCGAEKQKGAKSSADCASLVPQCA
RGS4 pot: potentiators or activators of RGS4; HEK293 M3R/inducible RGS4, carbachol calcium flux Fluo4; active compounds read low; B-score at 10 µM; hit rate 0.92% among 310,000;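 active = B-score of the integrated calcium signal more than 4 SD below the library mean, with starting fluorescence not abnormally high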;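 note: negative B-score means reduced calcium response which marks RGS4 activation or potentiation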
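Material: Inducible-RGS4 HEK293 cells carrying M3 receptor; also added: carbachol at ECmax as muscarinic agonist stimulus; incubation: compound preincubation 20 min at room temperature before agonist; signal: Fluo4-AM (2 µM) calcium-flux fluorescence, kinetic read; measure: integrated calcium ratio converted to B score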
MrgX1 agonist: agonists of human MrgX1 receptor; Q96LB2; MrgX1-HEK293 cells, Fluo-4 calcium fluorescence, agonist mode; active compounds read high; B-score at 10 µM; hit rate 0.44% among 310,000;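 active = calcium response B-score plate-corrected fluorescence ratio at least 3 library SD, with starting fluorescence B-score inside 5 SD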
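System: HEK293 cells stably expressing human MrgX1 receptor; Dosing: test compound in the initial addition of three; Schedule: overnight plating, then 30 min 37 °C plus 30 min room-temperature dye loading; Detection: kinetic calcium dye fluorescence, Fluo-4 NW; Controls: per-plate positive and negative controls for Z′ factor.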
MrgX1 PAM: allosterically activates human MrgX1 receptor signaling | B-score at 10 µM | AID 588675 | MrgX1-HEK293, Fluo-4 calcium flux, FDSS; active compounds read high | Q96LB2 | hit rate 0.63% among 310,000;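 active = plate-corrected calcium response at least 3 library SD above typical, normal starting fluorescence, not activating the receptor alone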;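 note: compound read alongside a low EC10 to EC30 dose of BAM8-22 agonist; peak minus trough fluorescence over baseline measured at the second addition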
Hits are given with their value; n = inactive; x = no result given.

SMILES	MrgX1 antagonist	RGS4 inh	RGS4 pot	MrgX1 agonist	MrgX1 PAM
COCCN(C(=O)CNC(=O)c1ccco1)C(C(=O)NC1CCCC1)c1cccc(OC)c1 (centres undefined)	n	n	n	n	n
CC(C)c1ccc(/C=C/C(=O)Nc2ccc(CN3CCOCC3)cc2)cc1	n	n	-8.2	n	n
CCCCCCOc1ccc(/C(C)=N/NC2=NCCN2)cc1[N+](=O)[O-]	n	n	n	n	n
O=C(CN1C(=O)c2cccnc2Oc2ccc(Cl)cc21)NC1CCCC1	n	n	n	n	n
O=C(Nc1ccccc1-c1nnc(SCc2ccc(Cl)cc2)o1)c1ccccc1	-7.1	n	n	n	n
Cc1cccc(C(=O)Nc2ccc(C(=O)/C=C/c3cccnc3)cc2)c1	n	n	n	n	n
COc1ccc(/C=C2\SC(N3CCc4ccccc4C3)=NC2=O)cc1	-4.7	n	n	n	n
NC(=O)CC(NC(=O)Cc1cccc2ccccc12)c1ccc(NCCCN2CCCC2=O)c([N+](=O)[O-])c1 (centres undefined)	n	n	n	n	n
CCOc1ccc(N(CC(=O)N/N=C(\C)c2cccc(NC(C)=O)c2)S(=O)(=O)c2ccccc2)cc1	n	n	n	n	n
Clc1ccc(OCCCCN2CCCCC2)cc1	n	n	-7.14	n	n
O=C(Nc1cc(Sc2ccccn2)cc([N+](=O)[O-])c1)c1ccc(Cl)cc1	-6.11	n	-8	n	n
CN1CCN(S(=O)(=O)c2ccc(CNC(=O)c3ccccc3)s2)CC1	n	n	n	n	n
C=CCOc1ccc(/C=C2\SC(=S)N(NS(=O)(=O)c3ccc(C)cc3)C2=O)cc1	n	n	-7	n	n
O=C(Nc1cccc(/C=C/c2ccccn2)c1)c1ccc(-n2cncn2)c([N+](=O)[O-])c1	n	n	-7.72	n	n
CSCC[C@H](NC(=O)[C@@H]1CSC2c3ccccc3C(=O)N21)C(=O)N1CCC[C@H]1CO (some centres undefined)	n	n	n	n	n
Cc1noc(NS(=O)(=O)c2ccc(NC(=O)c3nn(-c4ccc(F)cc4)ccc3=O)cc2)c1C	n	n	n	n	n
COc1ccc(OC)c(N(/C(N)=N/c2nc(C)cc(C)n2)S(=O)(=O)c2ccc(NC(C)=O)cc2)c1	n	n	n	n	n
Cc1cccc(NC(=O)CNC(=O)c2cccs2)n1	n	n	n	n	n
CCOC(=O)C1=C(C)N=c2s/c(=C/c3cccc(OCC(=O)O)c3)c(=O)n2C1c1ccc(F)cc1 (centres undefined)	n	n	n	n	n
NC(=O)c1ccc(NC(=O)CCc2nc3sc4c(c3c(=O)[nH]2)CCCC4)cc1	n	n	n	n	n
Cc1cccc(N2CCN(C(=O)c3ccc4c(c3)NC(=O)C(CSCc3cccc(F)c3)N4)CC2)c1C (centres undefined)	n	n	n	33.7	n
Cc1oc(C)c2c(=O)ccc3c(c12)OC(N)=C(C#N)C3c1ccccc1Cl (centres undefined)	n	n	n	n	n
O=C(O)CCSc1ccccn1	n	n	n	n	n
O=S(=O)(Nc1nc2ccccc2[nH]1)c1ccc2ccccc2c1	n	n	-9.57	n	n
COc1cc(/C=C2\SC(=S)N(NC(=O)c3cccnc3)C2=O)ccc1O	-6.72	n	n	n	n
SMILES	MrgX1 antagonist	RGS4 inh	RGS4 pot	MrgX1 agonist	MrgX1 PAM
CC(C)NC(=O)NC(=O)COC(=O)c1c2c(nc3ccccc13)CCC2	n	n	-7.05	n	n
O=C(NNC(=O)c1cccs1)c1ccc(Cl)nc1	n	n	n	n	n
Cc1cccc(-c2cc(C(=O)Nc3ccc4c(c3)OCCO4)c3ccccc3n2)c1	n	n	-7.18	n	n
COC(=O)C1=C[C@@H](C(=O)OC)[C@@H]2C3=C(C(=O)[C@@]2(C)NC(=O)c2ccccc2)[C@H](C)n2c(=O)n(C)c(=O)n2[C@@H]3C1	n	n	n	n	n
O=C(Nc1nc(-c2cc(F)ccc2F)cs1)C1=COCCO1	-5.1	n	n	n	n
Cc1ccc(/C=C/C2=Cc3c(sc(NC(=O)CSc4n[nH]c(N)n4)c3C#N)C(C)(C)C2)o1	-5.4	n	n	n	n
Cc1ccc(S(=O)(=O)NNC(=O)NC23CC4CC(CC(C4)C2)C3)cc1	n	n	n	28	n
CCCCN(CCCC)c1nc(OC)nc(-n2nnc(C(C)=O)c2C)n1	n	n	n	n	n
O=C1N/C(=C\c2ccc(O)cc2)C(=O)c2ccccc21	n	n	n	40.3	n
O=C(CN1C(=O)NC2(CCCC2)C1=O)Nc1ccc(F)c(Cl)c1	n	n	n	n	n
Cc1cccc(NC(=O)COC(=O)c2cccc3c2C(=O)c2ccccc2C3=O)c1C	n	n	-7.2	n	n
O=C(/C=C/c1ccc(OC(F)F)cc1)Nc1cccc(S(=O)(=O)NC2=NCCCCC2)c1	-8.24	n	n	n	n
O=C(CSCc1cc(=O)n2nc(C3CC3)sc2n1)Nc1ccccc1Cl	n	n	n	n	n
NC(=S)N/N=C/c1c[nH]c2ccc(OCc3ccccc3)cc12	n	n	-7.1	n	n
O=C(CCN1C(=O)C2C3CCC(C3)C2C1=O)Nc1ccc(F)cc1 (centres undefined)	x	n	n	x	x
COc1cccc(/C=C/C(=O)c2ccc(NC3=NCCCS3)cc2)c1	n	n	n	45	n
O=C(CCC(=O)OCC(=O)c1ccc(Cl)cc1Cl)Nc1cccc2cccnc12	-8.4	n	n	n	n
CCCCc1cc(=O)oc2cc(C)cc(OCC(=O)NCc3ccncc3)c12	n	n	n	n	7.2
Clc1ccc(CSc2snnc2-c2ccccc2)cc1	n	n	-7.2	n	n
Cc1ccc(Nc2nc(N)c([N+](=O)[O-])c(NCCO)n2)cc1	n	n	n	n	8
Cc1ccc(C(C)C)c(OCc2nn(CC(=O)c3ccc(Cl)cc3)c3[n+]2CCCCC3)c1	n	n	-7.4	n	n
Cn1c(=O)n(CCc2ccccc2)c(=O)c2c1nc1n2CCCN1CCc1ccccc1	n	n	-7.71	n	n
COc1cccc(/C=N/Nc2nc(Nc3ccc([N+](=O)[O-])cc3)nc(N3CCCC3)n2)c1O	n	n	-9.2	n	n
O=C(c1ccccc1)C(Nc1ccccn1)c1ccccc1 (centres undefined)	n	n	-7.47	n	n
COc1ccc(C2=NS(=O)(=O)N(C)C(C(=O)N3CCC(C(N)=O)CC3)=C2)cc1	n	n	n	n	n
COCc1cc(C)nc(OCC(=O)N/N=C/c2ccc(C)o2)c1C#N	n	n	n	n	n
Cc1ccc(NC(=O)C(=O)Nc2ccc(C)cn2)nc1	n	n	n	n	n
Cn1c(=O)c2nc3ccccc3nc2n(C)c1=O	n	n	-7.55	n	n
Cc1cccc(N2N=C(C(=O)O)CCC2=O)c1	n	n	n	n	n
